Screening results: PubChem, several laboratories
OX1R antag-1: antagonists of human orexin 1 receptor (OX1R); 1.8% of 330,000 active; Orexin/Hypocretin receptor type 1 (Homo sapiens), O43613; inhibition, % at 6.6 µM; OX1R-expressing cells, FRET antagonist read-out; AID 485270, 2010; in the data active = inhibition mostly above about 38%, no sharp cut-off; inactive = mostly below about 40%;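 note: 0% = agonist challenge alone and 100% = reference antagonist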
Target sequence (O43613 whole entry, looked up): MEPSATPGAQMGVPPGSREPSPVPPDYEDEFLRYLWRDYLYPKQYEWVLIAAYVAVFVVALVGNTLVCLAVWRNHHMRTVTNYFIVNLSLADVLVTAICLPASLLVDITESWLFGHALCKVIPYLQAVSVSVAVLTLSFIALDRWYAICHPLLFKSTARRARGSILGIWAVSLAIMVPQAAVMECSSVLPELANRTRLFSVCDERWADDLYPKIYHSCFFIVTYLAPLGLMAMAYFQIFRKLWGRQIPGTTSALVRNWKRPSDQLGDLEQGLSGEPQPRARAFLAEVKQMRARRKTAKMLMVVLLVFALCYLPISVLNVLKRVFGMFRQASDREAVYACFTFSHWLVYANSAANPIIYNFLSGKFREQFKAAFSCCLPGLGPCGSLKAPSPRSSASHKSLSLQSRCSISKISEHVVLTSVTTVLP
TAAR1 antagonist: human TAAR1 antagonists, primary screen, Fluo-8 calcium fluorescence, CHO RD-HGA16 cells | Trace amine-associated receptor 1 (Homo sapiens), Q96RJ0 | antagonist | inhibition, % at 3 µM | 1.5% of 360,000 active;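 active = inhibition above a per-plate cutoff, the mean inhibition of test compounds on that plate plus 3 SD, cut at about 49% in these data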;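 note: 0% = DMSO plus EC80 beta-PEA response and 100% = DMSO alone without agonist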
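Assay system: RD-HGA16 CHO cells with stable hTAAR1 and Gα16 / Reagent: EC80 β-phenethylamine stimulus / Doses: 3 µM, single point / Timing: dye loading 75 min at 37 °C, then 30 min room temperature / Measured by: Fluo-8 intracellular calcium dye fluorescence, real-time kinetic reads / Controls: vehicle wells and EC80 agonist wells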
TAAR1 ag: human TAAR1 agonists, primary screen, Fluo-8 calcium fluorescence, CHO RD-HGA16 cells; vehicle wells 0%, saturating PEA agonist 100%; Trace amine-associated receptor 1 (Homo sapiens), Q96RJ0; AID 624467, 2012; activation, % at 3 µM; 0.99% of 360,000 active;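 active = activation above the mean activation of all test compounds in the run plus 3 SD, cut at about 38% in these data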
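Repeats: no replicates (n 1) | Material: CHO-derived RD-HGA16 cells with stable Gα16 and human TAAR1 | Technique: Kinetic Fluo-8 calcium fluorescence | Schedule: 17-24 h seeding, 75 min 37 °C dye, 30 min RT | Evaluation: % activation from peak over basal fluorescence ratio, DMSO-to-PEA scaled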
NTR1 ag: agonists of human NTR1, primary screen, imaging, U2OS cells, beta-arrestin-GFP, high content | Neurotensin receptor type 1 (Homo sapiens), P30989 | NTR1-U2OS beta-arrestin-GFP spot imaging, agonist mode | activation, % at 20 µM | 0.17% of 330,000 active | AID 493036, 2011;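 active = activation at or above 40% of the spot to cytoplasm intensity ratio, with at least 20 cells analyzed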;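 note: 0% = DMSO without peptide and 100% = 100 nM NTR1 peptide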
CHO parental Ca: ATP-evoked calcium signal inhibitors, parental CHO, primary screen, counter-screen for OX1R antagonist project, cell-based, fluorescence, Fluo-8 calcium dye | 0.63% of 330,000 active | parental CHO-K1, ATP-induced calcium, Fluo-8 fluorescence | inhibition, % at 5.6 µM;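 active = inhibition above that plate's mean sample inhibition plus 3 SD, cut at about 26% in these data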;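 note: 0% = ATP-challenged DMSO wells and 100% = DMSO wells without ATP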
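Measured by: calcium-sensitive Fluo-8 fluorescence / Test system: CHO parental line / Controls: ATP-challenged DMSO wells low, unchallenged DMSO wells high / Measure: % inhibition / Compound: single nominal dose of 5.6 µM per compound / Replicates: single well per compound, no replicates / Reagent: ATP as calcium-mobilizing challenge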
OX1R antag-2: OX1R (HCRTR1) antagonists, primary screen, fluorescence, CHO/OX1R cells, Fluo-8 calcium, orexin A | Orexin/Hypocretin receptor type 1 (Homo sapiens), O43613 | inhibition, % at 5 µM | 0.43% of 330,000 active | Fluo-8 calcium fluorescence;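 active = inhibition above its plate's threshold, mean inhibition of all tested compounds on the plate plus 3 SD, cut at about 37% in these data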;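 note: 0% = orexin A challenge wells and 100% = SB-334867-A antagonist wells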
nonsel antag count: nonselective antagonists in TAAR1 counter-screen cells, counter-screen for hTAAR1 antagonist project, cell-based, fluorescence, calcium; shares compounds with TAAR1 antagonist; AID 651780, 2012; inhibition, % at 3 µM; counterscreen cell line, antagonist mode; 77% of 2,400 active; in the data active = inhibition above about 22%;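 note: CHO-Ga16 host cells stimulated with ATP at an EC80 level; 0% = agonist EC80 plus vehicle and 100% = vehicle without agonist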
TAAR1 antag conf: human TAAR1 antagonists, retest of hits, confirmation, cell-based, fluorescence; AID 651785, 2012; inhibition, % at 3 µM; 40% of 2,400 active; shares compounds with TAAR1 antagonist; TAAR1-expressing cells, fluorescence antagonist read-out; in the data active = inhibition above about 49%;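 note: CHO-Ga16 host cells challenged with agonist PEA near its EC80; 0% = agonist at EC80 plus vehicle and 100% = vehicle with no agonist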
Ga16 ag counter: calcium activation in Ga16-expressing cells, counter-screen for TAAR1 antagonist project, cell-based, fluorescence; shares compounds with TAAR1 antagonist; agonist counterscreen; activation, % at 3 µM; 18% of 2,400 active; in the data active = activation above about 12%;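 note: 0% = vehicle wells and 100% = saturating stimulus response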
TAAR1 ag counter: TAAR1 activation by candidate antagonists – cell-based, fluorescence, counter-screen for TAAR1 antagonist project; shares compounds with TAAR1 antagonist; hTAAR1 cell line, agonist mode; activation, % at 3 µM; 2% of 2,400 active; AID 651955, 2012; in the data active = activation above about 37%;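 note: CHO cells stably expressing TAAR1 with calcium dye readout; 0% = DMSO vehicle and 100% = full agonist response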
* = called active by the depositor; / = no result shown. Sampled rows, rich in hits. Any-hit rate of the full collection: about 4%.

SMILES	OX1R antag-1	TAAR1 antagonist	TAAR1 ag	NTR1 ag	CHO parental Ca	OX1R antag-2	nonsel antag count	TAAR1 antag conf	Ga16 ag counter	TAAR1 ag counter
O=C(CCN1C(=O)C2C3C=CC(C3)C2C1=O)NCCc1ccccc1 (stereo unspecified)	13.0	52.3*	11.9	-0.3	-0.7	-6.6	7.7	51.6*	5.3	16.7
Cc1ccc(NC(=O)c2ccco2)c(NC(=O)c2ccc(Cl)cc2)c1	20.4	22.4	1.1	0.1	-14.1	-18.5	/	/	/	/
Cc1ccccc1-c1cc(C(=O)NCc2ccc(OC(F)(F)F)cc2)n(CC2CC(c3cccnc3)=NO2)n1 (stereo unspecified)	5.5	70.3*	15.8	18.6	-3.6	7.7	35.9*	52.9*	7.3	11.0
CCN=C1NC(c2cccc(Cl)c2)C(C(=O)OC)=C(C)N1Cc1ccccc1C(F)(F)F (stereo unspecified)	/	-1.1	8.9	/	/	/	/	/	/	/
COc1ccccc1NC(=O)Nc1nc(CC(=O)Nc2cc(F)ccc2F)cs1	12.6	59.7*	11.4	9.0	-2.6	-21.7	33.8*	56.4*	9.6	10.8
COc1cc(C(C)=O)ccc1OCC(O)CN1CCN(S(=O)(=O)c2ccccc2)CC1 (stereo unspecified)	35.4	3.4	14.5	2.4	-4.5	-16.8	/	/	/	/
N=c1c2c(ncn1CCN1CCOCC1)Oc1cc(O)ccc1C2c1ccccc1 (stereo unspecified)	12.4	75.2*	17.5	-0.8	-9.8	-20.1	22.1*	39.7	7.9	10.5
Cc1ccc2nc(-c3ccc(-c4cccc(Cl)c4)cc3)c(NCc3ccccc3)n2c1	48.0	63.5*	6.8	7.4	-17.2	-38.0	31.8*	28.2	0.4	0.6
Cc1ccc(S(=O)(=O)N(C)c2ccc(OC(=O)CN3C(=O)NC4(CCCC4)C3=O)cc2)cc1C	15.4	82.0*	13.4	5.4	2.4	-23.2	39.7*	51.4*	11.5*	8.2
CCOc1cc(NC(=S)NC)c(OCC)cc1NC(=O)c1cccs1	13.0	54.1*	11.0	2.3	-18.4	-27.0	4.3	6.3	0.1	1.3
C=CC[C@H](CC(=O)NCCO)C(=O)N[C@H](COC(=O)[C@H](CC=C)CC(=O)OC(C)(C)C)Cc1c[nH]c2ccccc12	4.0	49.0*	10.3	5.8	-24.7	-10.5	21.3	41.0	6.6	7.9
CC(C)C[C@H]1COc2ccc(Cl)cc2S(=O)(=O)N1	/	1.6	-2.4	/	/	/	/	/	/	/
COC(=O)c1cccc(C#CC(NP(=O)(c2ccccc2)c2ccccc2)c2ccccc2)c1 (stereo unspecified)	19.5	72.5*	16.4	1.7	-13.9	-28.0	27.9*	36.2	2.2	1.6
O=C(Nc1cccc(NC(=O)c2ccco2)c1)c1ccccc1	15.5	-1.2	-0.7	-2.0	-20.7	-20.6	/	/	/	/
O=C(NCCCCc1ccccc1)c1ccccc1	17.6	-20.4	0.3	0.0	1.3	-9.6	/	/	/	/
O=C(Nc1ccc(N2CCOCC2)c(S(=O)(=O)Nc2ccccc2Cl)c1)c1ccc(F)cc1	12.7	70.1*	8.7	6.6	3.8	22.7	35.9*	53.1*	13.2*	14.0
CC(C)CCNC(=O)c1cc(-c2cccs2)nc2ccccc12	1.8	65.7*	8.2	2.2	-9.3	-29.9	28.8*	45.7	5.6	2.8
C[C@H](CO)N1C[C@H](C)[C@@H](CN(C)C(=O)CCC(F)(F)F)OCc2cn(nn2)CCCC1=O	/	-15.0	3.5	/	/	/	/	/	/	/
CC(=O)Nc1ccc(Nc2nnc(-c3ccc(C)c(S(=O)(=O)NCC4CCCO4)c3)c3ccccc23)cc1 (stereo unspecified)	16.2	-24.6	4.4	2.5	-17.7	-27.8	/	/	/	/
O=S(=O)(c1ccccc1)N1CCN(c2nc(-c3cccnc3)nc3ccccc23)CC1	/	68.9*	13.1	6.0	/	/	26.3*	47.9	9.5	12.0
O=C(NCc1ccccc1)[C@@H]1CCCN1C(=O)[C@H]1CCCN1C(=O)c1cccs1	/	-40.4	1.7	/	/	/	/	/	/	/
CCOc1ccc(C(CC(=O)O)NC(=O)C(c2ccccc2)c2ccccc2)cc1OC (stereo unspecified)	7.5	62.6*	-0.4	1.1	-8.6	-3.7	-1.9	-4.7	4.1	1.2
O=C(c1nn(Cc2ccccc2)c(=O)c2ccccc12)N1CCN(C/C=C/c2ccccc2)CC1	19.9	50.4*	9.5	6.2	-22.6	-17.9	17.8	27.5	3.5	3.6
CN(C)S(=O)(=O)c1ccc(NC(=O)/C=C/c2ccccc2Cl)cc1	19.7	3.7	13.0	4.5	-11.7	-18.4	/	/	/	/
COc1ccc(C)cc1-n1nnnc1SCc1nc2ccccc2s1	42.7	53.8*	15.9	-0.7	-7.5	-17.3	26.8*	26.8	5.8	2.6
COc1ccccc1NC(=O)Nc1ccc(NC(=O)c2ccccc2O)cc1	-2.7	61.0*	11.9	2.8	-14.7	-8.2	39.0*	46.4	7.0	5.1
O=C(CCc1c[nH]c2ccccc12)NC(Cc1ccccc1)C(=O)O (stereo unspecified)	1.6	6.1	1.1	0.6	-0.6	-17.4	/	/	/	/
